The target of data set [1] is T1, Indoleamine 2,3-dioxygenase 1 (Homo sapiens, UniProt P14902). Briefly: Inhibition of human N-terminal His-tagged IDO1 expressed in Escherichia coli using D-Trp as substrate.
For data set [2], the target named is T1, Indoleamine 2,3-dioxygenase 1. Kind of data set: Inhibition of IDO1 in IFN-gamma-stimulated human HeLa cells assessed as decrease in kynurenine levels after 48 hrs. Format: cell-based.
Data set [3] has as its system Liver. Briefly: Intrinsic clearance in rat hepatic S9 fraction at 5 uM in presence of UDPGA measured over 30 mins by LC/MS analysis. Format: ADME. The settings on record: s9, 0.5 h.
Data set [4] concerns Liver. Briefly: Intrinsic clearance in rat hepatic S9 fraction at 5 uM in presence of UDPGA/NADPH measured over 30 mins by LC/MS analysis. The class given is ADME, tissue-based. The note with it: s9, 0.5 h. The gist of the method: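 Rat hepatic S9 (2 mg/mL protein) with compound 5 µM, 50 mM Tris-HCl pH 7.5, 8 mM MgCl2, 2 mM NADPH, 2 mM UDPGA, 12.7 µM alamethicin, 37 °C. Reaction started with S9. Aliquots taken over 0–30 min, quenched with acetonitrile, analyzed by LC/MS.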

A short description of data set [5]: Permeability across apical to basolateral side in human Caco2 cells at 50 uM after 120 mins by LC/MS analysis. The class given is ADME, cell-based. The settings on record: Caco-2, read-out: permeability. The gist of the method: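 Caco-2 cells (passages 21–45) seeded at 4,000/well on PET transwell filters and used 21–26 days after seeding. Monolayers accepted at TEER ≥300 Ω·cm² and run in Hank's balanced salt solution. After 120 min incubation, receiver-side sample taken, acetonitrile-precipitated, quantified by LC/MS.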

In data set [6] the test system is Plasma. Kind of data set: Fraction unbound in human plasma after 2 hrs by equilibrium dialysis method. Format: ADME, cell-free. In short, it runs like this: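 Equilibrium dialysis of human plasma (1 mL) containing compound against 1 mL 0.133 M phosphate buffer pH 7.4. Membrane cut-off 10,000 Da, teflon cells rotated at 12 rpm for 2 h at 37 °C. Recovered volumes weighed and matrix-matched 1:1. Acetonitrile precipitation, LC/MS/MS of both sides.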
In general terms: In equilibrium dialysis only unbound substance equilibrates across the membrane.

Data set [7] relates to Rattus norvegicus. Kind of data set: AUC in rat at 5 mg/kg, iv or 5 mg/kg, po by LC/MS/MS analysis. Format: ADME, organism-based. The settings on record: in vivo. In short, it runs like this:
(§1)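 Male rats, 5 mg/kg IV in 10% DMAC/saline or 5 mg/kg oral in 0.5% aqueous methylcellulose. Plasma (EDTA) sampled pre-dose to 24 h. Quantified by acetonitrile precipitation and LC/MS/MS (2–10000 nM range, 0.1 mL). Non-compartmental analysis of concentration–time data.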

Data set [8] in a line: Half life in rat at 5 mg/kg, po by LC/MS/MS analysis. The settings on record: in vivo. Format: ADME, organism-based. In short, it runs like this: as §1
A short description of data set [9]: Half life in cynomolgus monkey at 10 mg/kg, po by LC/MS/MS analysis. The class given is ADME, organism-based, Macaca fascicularis. The note with it: in vivo. The gist of the method: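 Male cynomolgus monkeys given 4 mg/kg IV (5% DMAC, 40% propylene glycol in saline) or 10 mg/kg orally (0.5% methylcellulose). EDTA plasma collected pre-dose through 24 h. Acetonitrile protein precipitation, then LC/MS/MS quantification, linear 2–10000 nM. PK parameters by standard non-compartmental methods.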

Data set [10] concerns CT26. Briefly: Antitumor activity against mouse CT26 cells allografted in immunocompetent Balb/c mouse assessed as reduction in tumor growth at 30 mg/kg, po measured on day 24 relative to vehicle-treated control. The class given is functional.
Data set [11] can be described thus: AUC in mouse CT26 cells allografted immunocompetent Balb/c mouse model at 30 mg/kg, po by LC/MS/MS analysis. Format: ADME, organism-based. The settings on record: in vivo.
Data set [12] has as its system CT26. Kind of data set: Antitumor activity against mouse CT26 cells allografted in po dosed Balb/c nu/nu mouse assessed as tumor growth inhibition. The class given is functional, organism-based.
Data set [13] has as its system Mus musculus. Kind of data set: In vivo inhibition of IDO1 in wild type C57BL/6 mouse assessed as reduction in kynurenine levels in plasma at 50 mg/kg, po qd after 8 hrs by LC/MS/MS analysis. The class given is functional, organism-based. The gist of the method: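 Fed C57BL/6 mice given a single dose; food then removed. At various timepoints, blood taken by cardiac puncture. Plasma diluted 10-fold in water, TCA protein precipitation, then LC/MS/MS for tryptophan, kynurenine (linear 20–10,000 nM kynurenine, 200–100,000 nM tryptophan) and drug, against aqueous standards.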

From ChEMBL document CHEMBL3997850 (ACS Med Chem Lett, 2017) come the findings set out here.

Active and inactive are the calls of the source. Where only a bound is given, the exact number is not on record here.

T1 sequence (P14902 whole entry): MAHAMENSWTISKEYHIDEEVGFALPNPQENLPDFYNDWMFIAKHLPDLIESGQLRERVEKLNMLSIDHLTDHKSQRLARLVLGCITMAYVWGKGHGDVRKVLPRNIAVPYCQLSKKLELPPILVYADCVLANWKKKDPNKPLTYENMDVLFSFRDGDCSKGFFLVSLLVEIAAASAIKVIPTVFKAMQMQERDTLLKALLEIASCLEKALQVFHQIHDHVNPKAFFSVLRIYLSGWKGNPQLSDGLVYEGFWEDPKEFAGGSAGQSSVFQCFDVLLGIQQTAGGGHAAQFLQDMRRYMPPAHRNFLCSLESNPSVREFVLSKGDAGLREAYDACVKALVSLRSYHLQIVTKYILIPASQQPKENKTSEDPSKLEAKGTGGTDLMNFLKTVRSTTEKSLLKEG

For orientation: IC50 means the concentration needed to halve the response being measured. Regarding `OCCNc1nonc1/C(=N/O)Nc1ccc(F)c(Br)c1`, the half-maximal inhibitory concentration (IC50) in data set [1] came out at 170 nM; in data set [2], 22 nM. Also, the CLH in [3] and in [4] was more than 36.7 mL/min/kg throughout. The Papp A→B at 2 h, 50 µM in data set [5] was determined as 31 ×10⁻⁶ cm/s. In addition, the Fu in data set [6] is on record as 2.3%.
For the compound `CNc1nonc1/C(=N/O)Nc1ccc(F)c(Br)c1`, the IC50 stood at 100 nM in data set [1] and 14 nM in data set [2]. The CLH in data set [3] and in data set [4] was more than 36.7 mL/min/kg each time.
The AUC is concentration integrated over time. By half-life is commonly meant the time needed for the level to fall by half in the phase considered. For the compound `NS(=O)(=O)NCCNc1nonc1C(=NO)Nc1ccc(F)c(Cl)c1`, the IC50 in [1] is 120 nM; in data set [2], 11 nM. Also, the CLH in data set [3] came to 8.3 mL/min/kg; in data set [4] it was 13 mL/min/kg. In addition, the Papp A→B at 2 h, 50 µM in data set [5] came to 4.3 ×10⁻⁶ cm/s. Besides, in data set [6], the Fu came to 3.8%. Besides, the AUC was determined as 3.3 µM·h in [7] and 15.1 µM·h in data set [11]. In addition, the half-life in data set [8] was 2.7 h; in data set [9] it was 4 h. Besides, in data set [10], the Efficacy is 13%.
Consider `CS(=O)(=O)NCCNc1nonc1C(=NO)Nc1ccc(F)c(Br)c1`, for which the IC50 in [1] was 100 nM; in data set [2], 16 nM. Besides, the values for the CLH in [3] and in [4] were 12 mL/min/kg and 25 mL/min/kg, respectively. Further, in data set [5], the Papp A→B at 2 h, 50 µM came out at 24 ×10⁻⁶ cm/s. The same compound showed a Fu in [6] of 2.4%.
For `O/N=C(\Nc1ccc(F)c(Br)c1)c1nonc1NCc1ccccc1`, the figures for the half-maximal inhibitory concentration (IC50) in [1] and in data set [2] were 230 nM and 280 nM, respectively. For the same compound, the CLH in [3] was 35 mL/min/kg; in data set [4] it was more than 36.7 mL/min/kg. Besides, in data set [6], the Fu was less than 0.5%.
`CCNc1nonc1/C(=N/O)Nc1ccc(F)c(Br)c1`: the IC50 is 180 nM in [1] and 35 nM in data set [2]. For the same compound, the CLH is 23.3 mL/min/kg in [3] and more than 36.7 mL/min/kg in data set [4].
Regarding `NCCNc1nonc1/C(=N/O)Nc1ccc(F)c(Br)c1`, the IC50 in data set [1] is 290 nM; in data set [2], 98 nM. The CLH in data set [3] was 18.3 mL/min/kg; in data set [4], 15 mL/min/kg. Besides, the Papp A→B at 2 h, 50 µM in data set [5] came to 1.8 ×10⁻⁶ cm/s. In data set [6], this compound had a Fu of 6.1%.
Turning to `COCCNc1nonc1/C(=N/O)Nc1ccc(F)c(Br)c1`, the results for the IC50 in [1] and in data set [2] were 200 nM and 100 nM, respectively. In addition, the CLH in [3] and in [4] was more than 36.7 mL/min/kg each time. Further, in data set [5], the Papp A→B at 2 h, 50 µM came to 44 ×10⁻⁶ cm/s. For the same compound, the Fu in data set [6] turned out to be 0.9%.
Consider `CN(C)c1nonc1/C(=N/O)Nc1ccc(F)c(Br)c1`, for which the half-maximal inhibitory concentration (IC50) in [1] and in data set [2] was more than 5000 nM throughout. Also, the CLH in data set [3] and in [4] was more than 36.7 mL/min/kg in each case.
As to `Nc1nonc1C(=Nc1ccc(F)c(Br)c1)NO`, the IC50 is 50 nM in data set [1] and 10 nM in data set [2]. For the same compound, the CLH in [3] was more than 36.7 mL/min/kg; in data set [4], 23.3 mL/min/kg.
Consider `Nc1nonc1C(=NO)Nc1ccc(F)c(Cl)c1`, for which the CLH in data set [3] and in data set [4] was more than 36.7 mL/min/kg throughout.
In the case of `CC(=O)NCCNc1nonc1/C(=N/O)Nc1ccc(F)c(Br)c1`, the IC50 came to 210 nM in data set [1] and 17 nM in data set [2]. The figures for the CLH in [3] and in [4] were 15 mL/min/kg and 33 mL/min/kg, respectively. For the same compound, the Papp A→B at 2 h, 50 µM in data set [5] came to 19 ×10⁻⁶ cm/s. Moreover, the Fu in data set [6] is listed as 4.4%.
Regarding `NS(=O)(=O)NCCNc1nonc1/C(=N/O)Nc1ccc(F)c(Br)c1` [EPACADOSTAT], in [10], the Efficacy was 56%. The TGI result in [12] was “inactive”. For the same compound, the inhibition result in data set [13] is “Active”.
